The entries come from a sample that favours hits as a whole.
PGC1a acetyl up – raises PGC1a acetylation signal in U2OS cells; U2OS PGC1a acetylation AlphaScreen, overnight; activation, % at 15.6 µM; actives 0.21% (n = 350,000); AID 651723;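 active = every replicate reaching activation of at least 50%, whatever the mean replicate activation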;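 note: hits raise the AlphaScreen acetylation signal above neutral controls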
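System – flag-PGC1a/GCN5 U2OS cells · Quantity – 7000 U2OS cells per well · Signal – AlphaScreen proximity luminescence, anti-acetyl-lysine antibody · Schedule – overnight compound treatment, 37 °C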
* hit, by the source's call.

SMILES	PGC1a acetyl up
COc1ccc(S(=O)(=O)N[C@@H]2CC[C@H](CCNC(=O)c3ccccc3F)O[C@H]2CO)cc1	-43
O=C(COC(=O)c1ccc([N+](=O)[O-])s1)Nc1ccc(F)cc1	106*
Fc1cccc(CN2C[C@@H]3N[C@H](C2)C3c2ccc(/C=C/c3ccccc3)cc2)c1 (stereo not given in full)	66*
COc1cc(CN2C[C@@H]3N[C@H](C2)C3c2ccc(-c3ccccc3C)cc2)cc(OC)c1 (stereo not given in full)	-105
O=C(/C=C/c1ccc(F)cc1)NNC(=O)CCN1CCN(Cc2ccccc2)CC1	-52
NCC[C@H]1CC[C@@H](NC(=O)C2CCCCC2)[C@@H](CO)O1	-56
O=C(CCC1CCN(Cc2ccccc2Cl)CC1)NC1CC1	-95
CO[C@H]1CN(C)C(=O)c2cc(NC(=O)Nc3ccc(Cl)cc3)ccc2OC[C@H](C)NC[C@@H]1C	-43
CCc1nnc(NC(=O)Cc2ccc(S(=O)(=O)N3CCCCC3)cc2)s1	65*
CCC1NC(=S)N(C2CCCCC2)C1=O (stereo not given)	-55
O=C(CSc1nnnn1-c1ccc(F)cc1)NNC(=O)c1ccco1	-44
CO[C@H]1CN(C)C(=O)c2cc(NS(=O)(=O)c3cn(C)cn3)ccc2OC[C@@H](C)NC[C@H]1C	-55
O=C1CCCC(O)=C1N=Nc1ccc2c(c1)OCO2	-47
C=CCn1c(SCC(=O)NCc2ccccc2)nnc1-c1ccccc1O	-58
Cc1ccc(C)n1-c1ccc(-c2nnco2)cc1	-52
O=C(CC1CC1)N[C@H]1CC[C@H](CCNS(=O)(=O)c2ccc(Cl)cc2)O[C@H]1CO	-53
CCCCn1nc(NC(=O)c2cccs2)c2cc3ccccc3nc21	-48
CCC(=O)N(C)C[C@@H]1Oc2cc(C#Cc3cccnc3)ccc2S(=O)(=O)N([C@H](C)CO)C[C@H]1C	-29
Clc1ccc2nc(COc3ccccc3)[nH]c2c1	89*
CC(C)OC(=O)c1c(F)c(F)c(N2CCOCC2)c(F)c1F	-57
O=C(Nc1nc(C2C3CC4CC(C3)CC2C4)cs1)c1cc2cc([N+](=O)[O-])ccc2oc1=O (stereo not given)	52*
O=C(Cc1ccc(-n2cccc2)cc1)NCc1cccs1	58*
COc1ccccc1-c1ccc2c(c1)O[C@@H](CN(C)Cc1ccc3c(c1)OCO3)[C@@H](C)CN([C@H](C)CO)S2(=O)=O	64*
O=S(=O)(NCCSc1ccc(Cl)cc1)c1ccc(F)cc1	-40
OCc1ccc2c(c1)c(-c1ccc3c(c1)OCCO3)c(-c1ccccc1)n2-c1ccccc1	178*
SMILES	PGC1a acetyl up
COc1ccc(-c2[nH]ncc2-c2ccc3c(c2)OCCO3)c(O)c1	-53
O=C(N/N=C/C(Br)=C\c1ccccc1)c1n[nH]c2c1CCC2	91*
CCOc1ccc(/C=C/C(=O)Oc2ccccc2)cc1	154*
CC(=O)N(CCC(Cc1ccccc1)c1ccc2c(c1)OCO2)Cc1ccccc1F (stereo not given)	-40
Cc1cc(C(=O)Nc2cccc3c2O[C@H](CN(C)C(=O)Nc2ccc4c(c2)OCO4)[C@@H](C)CN([C@H](C)CO)C3=O)n(C)n1	-58
c1nc(NC2CCCCCC2)c2[nH]cnc2n1	-41
COc1cccc(S(=O)(=O)N2C[C@@H]3N[C@H](C2)C3c2ccc(-c3ccccc3C)cc2)c1 (stereo not given in full)	242*
c1cc2c3c(cccc3c1)C(N1CCCCCC1)=N2	86*
O=C(Cc1ccccn1)NCC[C@@H]1CC[C@H](NC(=O)Nc2ccc(C(F)(F)F)cc2)[C@@H](CO)O1	-50
C[C@@H]1CN([C@H](C)CO)C(=O)c2cc(-c3ccccc3)cnc2O[C@H]1CN(C)C(=O)Cc1ccccn1	-51
CC1CCN(S(=O)(=O)c2ccc(Oc3ccc([N+](=O)[O-])cc3)cc2)CC1	-54
CCOC(=O)/C(=C\c1cccnc1)C(=O)c1cc(C(C)=O)c(Nc2ccccc2)s1	-84
CC1=NN(C(=O)c2ccc(C)cc2)C(O)(C(F)(F)OC(F)(F)F)C1 (stereo not given)	55*
CCC(C)NCCOCCOc1ccc(C)cc1OC (stereo not given)	-50
C[C@H](CO)N1C[C@H](C)[C@H](CN(C)S(=O)(=O)c2ccc(F)cc2)Oc2ncc(-c3cccc(C(=O)N(C)C)c3)cc2C1=O	-48
COc1cc(/C=C2\CC(C(C)(C)C)C/C(=C\c3cc(OC)c(OC)c(OC)c3)C2=O)cc(OC)c1OC (stereo not given)	-53
COC(=O)C1=C(N)OC2=C(C(=O)CC(C)(C)C2)C1c1cccs1 (stereo not given)	57*
Cc1cc(C)n(C(=O)c2ccc([N+](=O)[O-])cc2N)n1	-44
CC(C)NC(=O)Nc1ccc2c(c1)C(=O)N([C@@H](C)CO)C[C@H](C)[C@@H](CN(C)C(=O)CCC(F)(F)F)OCCCC[C@@H](C)O2	-46
COc1ccc(S(=O)(=O)N(Cc2cc3ccc(OC)cc3[nH]c2=O)CC2COCCO2)cc1 (stereo not given)	-45
COc1ccc(S(=O)(=O)N2CCOCC2)cc1NC(=O)CCNC(=O)c1ccc([N+](=O)[O-])cc1	419*
Cn1c(SCc2ccon2)nc2ccccc2c1=O	-49
CCOC(=O)C1CN(S(=O)(=O)c2ccc(C)cc2)c2cc(S(=O)(=O)CC)ccc2O1 (stereo not given)	54*
COCCn1c(SC(C)C(=O)Nc2ncc(Cl)cc2Cl)nc2ccccc21 (stereo not given)	-44
CC[C@H](C)[C@@H]1OC(=O)[C@@H](C)[C@@H](CC)NC(=O)[C@H](C)N(C)C(=O)C(C)(C)C(=O)C(C)NC(=O)[C@H](Cc2ccccc2)N(C)C(=O)[C@H](C(C)C)N(C)C(=O)CNC(=O)[C@H](CC(C)C)N(C)C(=O)CNC1=O (stereo not given in full)	-76
SMILES	PGC1a acetyl up
CCOc1ccccc1OCCn1nnc2ccccc21	53*
O=S(=O)(/C(=C\c1ccc(C(F)(F)F)cc1)c1nc2ccccc2[nH]1)c1ccccc1	-60
CC1C(=O)CCCCCCCCCC2C1(N1CCOCC1)CS2(=O)=O (stereo not given)	61*
Cc1ccc(NC2=C([N+](=O)[O-])CS(=O)(=O)C2)cc1	218*
COCC(=O)NCc1nc2ccccc2n1Cc1ccccc1F	-47
N#C/C(=C(/O)c1cc2ccccc2o1)c1nc2ccccc2s1	-44
CCOC(=O)C1=C[C@@H](C(C)(C)C)N(S(=O)(=O)c2ccc(C)cc2)[C@H]1c1cccc2ccccc12	100*
CN(C)c1ccc(/C=N/N(CCC#N)C2=NS(=O)(=O)c3ccccc32)cc1	-52
CCOc1ccc2c(c1)C(C)=CC(C)(C)N2S(=O)(=O)c1ccc(C)cc1	64*
O=C(NCc1cccnc1)/C(=C\c1ccc(-c2cccc(Cl)c2)o1)S(=O)(=O)c1ccccc1	76*
OC[C@@H]1CN(Cc2ccccc2)C[C@H](n2cnc3c(NCc4ccc(F)cc4)ncnc32)O1	-44
N#C/C(=C/c1ccc(N2CCCCCC2)o1)c1ccc(F)cc1	91*
COc1cc(/C=N/NC(=O)c2ccncc2)ccc1OC(C)=O	-49
Cc1cc(OCC(=O)O/N=C(\N)c2ccccc2)cc(C)c1Cl	-59
CCOCCCNC(=O)c1ccccc1SC	-46
CCc1nc2c(OCc3ccc(S(C)(=O)=O)cc3)cccn2c1N(C)C(=O)c1ccccc1F	-45
CCOc1ccc2c(c1)C(C)=CC(C)(C)N2S(=O)(=O)c1ccc(NC(C)=O)cc1	106*
COc1ccccc1/C=C(/C(=O)OCC(=O)NCc1ccccc1)c1ccccc1	-92

Screens as filed in PubChem BioAssay.
